From article PMC9061760 (RSC Advances, 2019)
Several values for one entry are separate records, joined by “and”; a condition that tells them apart may be missing. Equal entries are not always repeated.

Columns and labels:
[1] = Steady state UV/Vis absorption; type: physicochemical; conditions: for ε 355 (extinction coefficient): 355 nm
Laser flash photolysis = type: physicochemical; conditions: excitation 355 nm, 30 mJ, 0.4 mM in 5× PBS buffer, pH 7
Summary of the method: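 Transient absorption after a single 355 nm pulse (third harmonic) from a Nd:YAG laser at 30 mJ pulse energy. Test compound at 0.4 mM in 5× PBS buffer, pH 7, in a 1 cm × 1 cm cuvette. The kinetic trace of the transient species, assigned to the nitronate, was followed over time to obtain its decay.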

## N[C@@H](CC(=O)O)C(=O)OC(C(=O)O)c1ccccc1[N+](=O)[O-].O=C(O)C(F)(F)F (mixture of isomers) [1a, α-carboxynitrobenzyl L-aspartate]
[1]
  ε 355 (extinction coefficient): 430 M⁻¹ cm⁻¹

## N[C@@H](CC(=O)O)C(=O)OC(C(=O)O)c1cc2c(cc1[N+](=O)[O-])OCO2.O=C(O)C(F)(F)F (stereo partly drawn) [1b, α-carboxynitropiperonyl L-aspartate]
Laser flash photolysis
  time constant of nitronate decay observed at 430 nm: 0.87 ms and 0.87 ± 0.04 ms
[1]
  λmax (additional absorption band): 365 nm
  ε 355 (extinction coefficient): 4060 M⁻¹ cm⁻¹
[1]; at 365 nm
  extinction coefficient at λmax: ~ 4000 M^−1 cm^−1
